This is an account of results in PMC4787808 (Nucleic Acids Research, 2015).

In series [1] the test system is intracellular L. donovani amastigotes. Kind of series: Inhibition of L. donovani amastigotes in infected THP-1 macrophages. The class given is cell-based, Leishmania donovani. Conditions: 1 μM, positive control. The procedure, abridged:
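THP-1 cells were differentiated with 25 ng/ml PMA for 24 h at 37°C, then infected with stationary-phase luciferase-expressing L. donovani promastigotes (5:1 parasite:macrophage) for 24 h and washed free of external parasites. Infected macrophages were trypsinised, checked by Giemsa stain and plated in triplicate (5 × 10^5 cells/ml). Compounds in medium with 1% DMSO were added for 48 h; lysates were read by Bright-Glo luminescence. Medium ± DMSO served as 0% inhibition; amphotericin B 1 μM was the positive control on each plate.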

In series [2] the test system is L. tarentolae S30 translation (leishmanial ribosomes). The experiment in a line: Cell-free inhibition of translation, L. tarentolae LEXSY system. The format is biochemical, Leishmania tarentolae. The conditions noted are these: relative to PAR. An outline of the steps:
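Leishmania tarentolae cell-free LEXSY translation system driven by a pLEXSY-in-vitro2 vector encoding EGFP. Reactions with varied aminoglycoside concentrations ran 120 min at 26°C, and GFP fluorescence was read directly (ex 488, em 507 nm). Each curve used at least six concentrations. IC50 values came from concentration-response fits of at least three independent repeats.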

Series [3] relates to auditory outer hair cells (organ of Corti explants). Kind of series: Toxicity assay in cochlear explants. The class given is cell-based, CBA/J mice. An outline of the steps:
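Organ of Corti explants from postnatal day 2–3 CBA/J mice were kept in serum-free medium with supplement, BSA, glutamine and glucose, and pre-incubated about 48 h. They were then exposed to drug for 72 h, fixed in 4% PFA, permeabilised and stained with rhodamine phalloidin. Hair cells were counted apex to base under 50x oil and compared with a cytocochleogram database. Loss was reported as percent averaged over the whole explant length.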

Series [4] relates to Leishmania. Conditions: cited from earlier work.

Entries after “also recorded” stand apart in the source; their conditions may differ.

Turning to `C[C@@H]1[C@H](O)[C@@H](C)/C=C/C=C/C=C/C=C/C=C/C=C/C=C/[C@H](O[C@@H]2O[C@H](C)[C@@H](O)[C@H](N)[C@@H]2O)C[C@@H]2O[C@](O)(C[C@@H](O)C[C@@H](O)[C@H](O)CC[C@@H](O)C[C@@H](O)CC(=O)O[C@H]1C)C[C@H](O)[C@H]2C(=O)O` [Amphotericin B], the “decrease in intracellular amastigotes” value in series [1] was more than 90%.
As for `CN[C@@H]1[C@@H](O)[C@@H](O[C@@H]2[C@@H](O)[C@H](O[C@H]3O[C@H]([C@@H](C)O)[C@@H](O)[C@H](O)[C@H]3N)[C@@H](N)C[C@H]2N)OC[C@]1(C)O` [G418, Geneticin], in series [2], the “times more potent in inhibiting leishmanial ribosomal translation than PAR” value stood at 20 times. Further, the “toxicity to auditory outer hair cells along entire length of explant (in words)” value in series [3] (murine explants, 72 h) is on record as “high toxicity”.
As for `CNC(C)C1CCC(N)C(OC2C(N)CC(N)C(OC3OCC(C)(O)C(NC)C3O)C2O)O1` (centres unmarked) [Gentamicin], the “anti-leishmanial activity (in words)” value in series [4] is given as “lack an anti-leishmanial activity”.
Consider `NC[C@@H]1O[C@H](O[C@H]2[C@@H](O)[C@H](O[C@@H]3[C@@H](O)[C@H](N)C[C@H](N)[C@H]3O[C@H]3O[C@H](CO)[C@@H](O)[C@H](O)[C@H]3N)O[C@@H]2CO)[C@H](N)[C@@H](O)[C@@H]1O` [PAR, Paromomycin], for which the “outer hair cell pathology, basal turn of explant” value is “intact” in series [3] (10 μM, 72 h); “significant loss of OHC; also recorded: partial destruction of outer hair cells” in series [3] (22 μM, 72 h); “complete destruction; also recorded: complete elimination of basal-turn outer hair cells” in series [3] (33 μM, 72 h). The “IC Coch50 (outer hair cell loss in cochlear explants)” value in series [3] (murine explants, 72 h exposure) came out at 30 µM.
